Sampled rows, rich in hits. Any-hit rate of the full collection: about 3.4%.
CHRM1 PAM = human CHRM1 positive allosteric modulation | P11229 | CHO-K1 hM1, Fluo-8 calcium fluorescence, ACh EC20; 0% = ACh EC20, 100% = maximal ACh | activation, % at 3 µM | hit rate 0.088% among 360,000; in the data active = activation above about 19%, passing the limit was not always enough
Target sequence (P11229 whole entry, looked up): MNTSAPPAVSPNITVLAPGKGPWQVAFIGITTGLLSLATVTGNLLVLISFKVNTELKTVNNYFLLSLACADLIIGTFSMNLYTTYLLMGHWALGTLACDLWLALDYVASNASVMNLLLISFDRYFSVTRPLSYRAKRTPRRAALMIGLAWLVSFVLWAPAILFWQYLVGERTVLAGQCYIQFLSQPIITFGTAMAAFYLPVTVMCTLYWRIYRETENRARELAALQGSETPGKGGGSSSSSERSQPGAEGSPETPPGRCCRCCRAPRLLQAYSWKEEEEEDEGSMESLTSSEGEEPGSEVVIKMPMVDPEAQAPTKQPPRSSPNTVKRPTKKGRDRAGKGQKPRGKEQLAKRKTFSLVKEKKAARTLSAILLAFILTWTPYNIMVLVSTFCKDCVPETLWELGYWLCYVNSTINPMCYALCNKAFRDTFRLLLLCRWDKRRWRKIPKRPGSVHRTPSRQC
TAAR1 ag = human TAAR1 agonism; AID 624467; hit rate 0.99% among 360,000; Q96RJ0; activation, % at 3 µM; CHO RD-HGA16 TAAR1, Fluo-8 calcium fluorescence; vehicle wells 0%, saturating PEA agonist 100%;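 active = activation above the mean activation of all test compounds in the run plus 3 SD, cut at about 38% in these data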
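Test system: RD-HGA16 (CHO) cells co-expressing Gα16 and hTAAR1; dosing: one-point dosing at 3 µM (nominal); timing: 17-24 h seeding, 75 min 37 °C dye, 30 min RT; signal: kinetic Fluo-8 calcium fluorescence; read-out basis: % activation relative to PEA EC100 response; controls: DMSO and PEA EC100; replicates: n 1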
M1 ag = human M1 muscarinic receptor agonism. hit rate 0.33% among 360,000. CHO-K1 hM1, Fluo-8 calcium fluorescence, agonist mode; 0% DMSO, 100% acetylcholine EC100. activation, % at 3 µM. AID 588814;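 active = activation above the run's mean compound activation plus 3 SD, cut at about 16% in these data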;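 note: peak over basal fluorescence ratio within a 140 s kinetic read after compound addition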
M1 antag = human CHRM1 antagonism | P11229 | CHO-K1 hM1, Fluo-8 calcium fluorescence, ACh EC80 antagonist | inhibition, % at 3 µM | hit rate 1.3% among 360,000;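 active = percent inhibition above its own plate's cutoff, namely the mean of that plate's compound wells plus 3 SD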;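 note: peak over basal fluorescence ratio during 140 s after agonist addition; 0% = ACh EC80 plus DMSO and 100% = DMSO alone without agonist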
TAAR1 antagonist = antagonists of human TAAR1 | Q96RJ0 | CHO RD-HGA16 TAAR1, Fluo-8 calcium fluorescence, antagonist | inhibition, % at 3 µM | hit rate 1.5% among 360,000;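 active = inhibition above a per-plate cutoff, the mean inhibition of test compounds on that plate plus 3 SD, cut at about 49% in these data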;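 note: 0% = DMSO plus EC80 beta-PEA response and 100% = DMSO alone without agonist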
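Assay system: CHO-derived RD-HGA16 cells stably expressing human TAAR1 plus Gα16. Timing: 140 s kinetic read after compound, 140 s after agonist. Technique: kinetic Fluo-8 calcium fluorescence measurement. Measure: % inhibition of agonist calcium response.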
The depositor's hits bear a star; nt = no result given.

SMILES	CHRM1 PAM	TAAR1 ag	M1 ag	M1 antag	TAAR1 antagonist
CCN(CC)S(=O)(=O)c1ccc2nc(NC(=O)c3ccco3)sc2c1	0.6	7.3	0.0	-3.3	10.2
CN1C(=O)[C@@]2(O[C@H]3C=CC=CN3C3=C2C(=O)CCC3)c2cccc(Br)c21	nt	5.4	nt	nt	-18.5
COc1ccc2nc(C)cc(NCc3ccc(F)cc3)c2c1	-10.2	11.6	2.4	28.7*	-13.6
COc1ccc(/C=N/OCC(=O)NC(c2ccccc2)c2ccccc2)c(OC)c1	-9.6	1.0	-7.0	4.2	-1.9
C[C@@H]1COc2cccc(NCCCN3CCOCC3)c2S(=O)(=O)N1	nt	6.2	nt	nt	-12.3
CCN1C(=O)/C(=C\N2CCCCCC2)SC1=S	-23.1	13.7	-4.4	98.8*	-23.6
COc1cccc(C(=O)C2CCCN(Cc3cccc(-n4nc(C)cc4C)c3)C2)c1 (stereo unspecified)	-29.8	6.8	-10.2	60.3*	9.2
O=C(CN1CCc2cc3c(cc2C1)OCCCO3)Nc1ccc(S(=O)(=O)N2CCCC2)cc1	-21.7	8.3	-3.2	50.3*	-3.0
CCOc1ccc(-c2cc(C(=O)Nc3ccc4c(c3)OCCO4)c3ccccc3n2)cc1	1.9	13.7	-2.1	11.1	67.5*
COc1ccccc1-n1c(N)c(C(=O)NCC2CCCO2)c2nc3ccccc3nc21 (stereo unspecified)	-7.4	8.4	-2.5	-1.0	24.8
O=C(Nc1ccc(Cc2ccncc2)cc1)c1cc([N+](=O)[O-])ccc1N1CCOCC1	-1.0	3.3	-2.3	-1.3	-2.9
Cn1ccnc1C1CCCCN1Cc1nc(Cc2cccc(C(F)(F)F)c2)no1 (stereo unspecified)	-32.8	2.2	-13.3	54.3*	4.5
COC(=O)C1CCCCN1C(=O)c1cc(COc2cccc3cccnc23)on1 (stereo unspecified)	12.0	0.9	-2.9	-14.2	-1.7
COc1cc(C[C@@H]2C(=O)OC[C@H]2Cc2ccc(OC)c(OC)c2)ccc1O	-23.5	16.1	3.3	49.6*	13.7
CN(C)CCOC1c2ccccc2C=Cc2ccccc21	nt	1.2	nt	nt	-13.3
C=CCN(c1ccccc1Cl)S(=O)(=O)c1cccc(C(=O)NCCc2ccc(OC)cc2)c1	-13.9	4.7	-2.7	16.6	60.6*
CCOC(=O)C1CCCN(C(=O)CCCn2nc(C)n3c(cc4sccc43)c2=O)C1 (stereo unspecified)	-16.0	32.4	34.5*	10.0	6.3
CCc1cccc(Nc2cc(C)n(-c3cccc(CC)c3)c(=O)c2)c1	nt	2.1	nt	nt	-9.7
COc1ccc(OC)c(NC(=O)CSC2=NN3CCCC(=O)N=C3S2)c1	2.4	5.3	0.3	0.6	9.7
COC(=O)C1=CN(c2ccc(OC)cc2OC)C(N)=C(C#N)C1c1ccccc1F (stereo unspecified)	nt	1.2	nt	nt	-0.8
CCc1ccc(-c2nc(CS(=O)CC(=O)NC3CCCCCC3)c(C)o2)cc1 (stereo unspecified)	17.8	-3.3	-6.8	-17.2	-9.8
COc1ccc(C(C)=O)cc1CSC(=S)N1CCSCC1	nt	0.0	nt	nt	18.4
CS(=O)(=O)c1ccc(-c2sc3ccccc3c2C#CCCO)cc1	-6.4	15.5	-5.8	11.7	54.4*
CCC(c1nc2ccccc2[nH]1)n1c(-c2ccc3cc[nH]c3c2)nc2ccccc21 (stereo unspecified)	nt	11.3	nt	nt	-10.9
Cc1ccc(OCc2cc(C(=O)NCc3ccc(OC(F)(F)F)cc3)no2)cn1	-8.2	40.9*	5.7	1.2	48.2
COc1cc(OC)cc(-c2n[nH]c(=S)n2-c2ccc3c(c2)OCCO3)c1	-14.2	2.4	-4.3	25.7*	9.3
COc1ccc(Cc2nnc(NC(=O)CSc3ccccc3)s2)cc1OC	4.3	50.2*	14.2	-1.9	1.3
